Screens from PubChem.
Shown are actives, neighbours in structure and some others; about 4.8% of the full set was active somewhere.
ATG4B inhibitor = ATG4B (human) cysteine protease inhibition; ATG4B cleavage of LC3-PLA2, NBD-HPC fluorescence, 1 h; inhibition, % at 8.33 µM; 340,000 compounds, 0.51% hits; AID 504462; in the data active means inhibition above about 40%
Target sequence (Q9Y4P1 whole entry, looked up): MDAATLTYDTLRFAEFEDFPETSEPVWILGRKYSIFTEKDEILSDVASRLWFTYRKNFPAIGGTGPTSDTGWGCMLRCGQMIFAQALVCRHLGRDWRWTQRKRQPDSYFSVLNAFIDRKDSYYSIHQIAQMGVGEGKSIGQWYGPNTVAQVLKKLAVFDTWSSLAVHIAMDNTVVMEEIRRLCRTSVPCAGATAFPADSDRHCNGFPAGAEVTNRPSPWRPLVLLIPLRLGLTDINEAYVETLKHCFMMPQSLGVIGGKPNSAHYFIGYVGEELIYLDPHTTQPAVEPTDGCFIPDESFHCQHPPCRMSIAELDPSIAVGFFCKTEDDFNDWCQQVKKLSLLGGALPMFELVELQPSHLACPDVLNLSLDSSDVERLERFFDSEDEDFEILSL
UCH37 DUB inh = inhibitors of human deubiquitinating enzyme UCH37. Q9Y5K5. inhibition, % (test concentration not listed). purified proteasome/UCH37, Ub-AMC cleavage fluorescence. 330,000 compounds, 0.33% hits;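 active means mean inhibition over replicate wells above about 20%, limit read from the data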;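 further: 0% = compound-free wells with enzyme and 100% = wells lacking proteasome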
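Material: Human UCH37 enzyme supplied as purified proteasome complex | Schedule: 30 min preincubation with enzyme, 25 min cleavage at room temperature | Detection: AMC fluorescence 355/460 nm | Measure: % inhibition of Ub-AMC cleavage fluorescence | Controls: Wells without proteasome as full block, compound-free enzyme plus substrate as uninhibited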
ALR H2O2 inh = human ALR oxidase inhibition via reduced H2O2 | P55789 | purified ALR, DTT oxidation, H2O2 HRP-luminol luminescence | inhibition, % (test concentration not listed) | 290,000 compounds, 3.8% hits | AID 485317;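 active means mean replicate inhibition above about 79%, with every replicate also reaching it, limit read from the data; inconclusive means only one of the two criteria met; inactive means mean below limit and not every replicate reaching it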
Target sequence (P55789 whole entry, looked up): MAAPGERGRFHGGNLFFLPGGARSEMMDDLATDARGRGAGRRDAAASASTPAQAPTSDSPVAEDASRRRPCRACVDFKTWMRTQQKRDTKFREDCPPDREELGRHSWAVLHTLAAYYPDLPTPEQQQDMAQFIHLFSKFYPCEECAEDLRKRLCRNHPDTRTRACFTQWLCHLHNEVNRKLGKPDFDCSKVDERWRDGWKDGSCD
NLRP3 yeast inh = NALP3 inhibition in yeast | 330,000 compounds, 0.39% hits | inhibition, % at 10 µM | Yeast reconstituted NLRP3/ASC/caspase-1, beta-gal luminescence, 24 h;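 active means inhibition of 50% or more; inactive means inhibition below 50%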;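 further: plate controls were induced DMSO wells for no effect and uninduced yeast grown without galactose for full effect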
Calb FLC = C. albicans growth modulation with fluconazole; C. albicans CaCi-2 (fluconazole-resistant clinical isolate) + fluconazole, Alamar Blue growth, 48 h; growth inhibition, % (test concentration not listed); 300,000 compounds, 0.57% hits; AID 1979;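 active means growth inhibition above about 58% in most replicates, limit read from the data, passing the limit was not always enough; inconclusive means exactly half the replicates above a set limit; inactive means most replicates below a set limit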;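 further: all wells also contain fluconazole at 8 µg/ml as a sub-toxic cotreatment; 0% = median of DMSO wells and 100% = median of geldanamycin control wells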
NALP1 yeast inh = inhibitors of NALP1 inflammasome in yeast. S. cerevisiae NALP1/ASC/caspase-1 growth, X-gal OD620, 72 h. inhibition, % at 10 µM. 280,000 compounds, 0.61% hits; in the data active means inhibition mostly above about 24%, no sharp cut-off; inactive means mostly below about 32%
Starred values were filed as active, the others as inactive; ? = inconclusive; / = no result given.

SMILES | ATG4B inhibitor | UCH37 DUB inh | ALR H2O2 inh | NLRP3 yeast inh | Calb FLC | NALP1 yeast inh
CCOC(=O)c1[nH]c(C)c(C(=O)N2CCCC(Nc3ccc(C)c(C)c3)C2)c1C (stereo not given) | -9.9 | 5.9 | 98.6* | 14.4 | 9.7 | 4.0
S=c1[nH]nc(-c2ccccn2)n1/N=C/c1ccc(-c2ccccc2Cl)o1 | 16.4 | / | 96.7* | 23.8 | 40.4 | -10.9
CN(C)c1ccc(N=Cc2ccco2)cc1 | 17.6 | 4.1 | 94.0* | 17.6 | / | 0.7
CC(C)(C=NNC(=O)CSCc1ccccc1Cl)CCC#N | / | 1.8 | / | / | / | /
COc1cc(/C=C/C(=O)/C=C(O)/C=C/c2ccc(O)c(OC)c2)ccc1O | 35.6 | / | 0.4 | / | / | /
CC1Cc2ccccc2N1S(=O)(=O)c1cccc(C(=O)N2CCCCC2)c1 (stereo not given) | -4.3 | -1.0 | / | 7.6 | / | /
CC(=O)C1=C(O)C(=O)N(c2cccnc2)C1c1ccc(Cl)cc1 (stereo not given) | -2.1 | 3.4 | / | 19.6 | 10.8 | 7.5
CC1CCCN(c2cc(N(C)CCO)c([N+](=O)[O-])c3nonc23)C1 (stereo not given) | 6.4 | 22.3* | 49.7 | 23.1 | -4.3 | 4.4
C=CCn1cccc(C(=O)Nc2ccc(N(C)C)cc2)c1=O | -6.8 | 8.5 | 98.8* | 11.7 | -2.1 | 17.2
COc1cc(OC)c(C2SCCS2)c(OC)c1 | -2.5 | 3.2 | 98.9* | 2.1 | -2.0 | 25.5
CN(C)c1ccc(/C=[N+](\[O-])C(C)(C)C=NO)cc1 | / | 22.9* | / | / | / | /
Nc1cccc(C(=O)Nc2ccc3nc(-c4cccnc4)[nH]c3c2)c1 | 0.2 | 2.5 | 99.3* | 8.0 | -0.8 | 23.3
COc1ccc(-c2cc(=O)c3c(O)c(OC)c(O)cc3o2)cc1 | -12.8 | 6.9 | -12.4 | 23.3 | 1.2 | 2.9
COc1ccc(NC(=O)c2ccc(NC(=O)c3cccs3)cc2)cc1 | -3.8 | -27.8 | 22.5 | 4.5 | 5.1 | 31.9
COc1ccccc1/C=C/C=Nn1c(-c2ccc(Cl)cc2Cl)n[nH]c1=S | / | 9.7 | / | / | / | /
COc1nccnc1NS(=O)(=O)c1ccc(NC(=S)NC(=O)c2cccc(F)c2)cc1 | -1.4 | 2.1 | 91.0* | 10.8 | 25.0 | 8.6
O=C(CCOc1ccccc1)Nc1ccnn1C1CCN(Cc2ccccc2)CC1 | 0.1 | 1.5 | -7.5 | 4.9 | -7.8 | -0.3
O=C(O)CCC(=NNc1ccc(S(=O)(=O)N2CCOCC2)cc1[N+](=O)[O-])c1cccs1 | / | 20.1* | / | / | / | /
CN(C)c1ccc(C2N3CC4(C)CN2CC(C)(C3)C4O)cc1 (stereo not given) | -0.6 | 3.4 | 99.0* | 5.7 | -4.2 | -27.3
CC(/C=C/c1ccccc1)=NNC(=O)CNC(=O)c1ccc2c(c1)OCO2 | / | -2.0 | / | / | / | /
CCOC(=O)NN=C/C=C/c1ccccc1 | / | 2.3 | / | / | / | /
Cc1ccc(SCC(=O)NC2CC3CCC(C2)N3C)cc1 (stereo not given) | -2.2 | 0.2 | / | -0.3 | -11.5 | 3.8
NCCc1ccc(O)c(O)c1 | 5.8 | 2.0 | 98.7* | 4.4 | / | 28.0
COc1ccc(C=NNC(=O)c2cccc(S(=O)(=O)N3CCCC3)c2)cc1O | / | 8.3 | / | / | / | /
CC1=CC2=NC(=O)/C(=C\c3cc(C)n(-c4cccc(Cl)c4)c3C)C(=N)N2O1 | 6.0 | -37.2 | -3.4 | 7.2 | 2.6 | 23.0
SMILES | ATG4B inhibitor | UCH37 DUB inh | ALR H2O2 inh | NLRP3 yeast inh | Calb FLC | NALP1 yeast inh
COc1ccc(OC)c(S(=O)(=O)NN=Cc2cn(CC(N)=O)c3ccccc23)c1 | / | 3.9 | / | / | / | /
O=C(Nc1ccccc1Cl)ON=Cc1ccncc1 | / | 1.1 | / | / | / | /
Cc1ccccc1OCc1csc(N)n1 | -1.7 | 0.3 | 4.2 | 24.2 | -31.2 | 45.0*
CCc1ccc(OCC(=O)NNC(=S)NC(=O)C2CCCCC2)c(Br)c1 | -7.4 | 2.0 | 2.6 | 33.3 | 83.7* | 1.3
O=C(NN=Cc1ccncc1)c1cc([N+](=O)[O-])cc([N+](=O)[O-])c1O | / | 5.0 | / | / | / | /
O=C1CS/C(=N/N=C/c2ccco2)N1Cc1ccc(F)cc1 | 0.4 | / | 90.4* | 8.3 | -29.3 | /
Cc1cc([N+](=O)[O-])ccc1NCc1ccccc1[N+](=O)[O-] | 1.4 | 4.3 | -3.0 | 11.4 | 6.7 | 4.8
Oc1cccc(Nc2nc(NCC3CCCO3)c3ccccc3n2)c1 (stereo not given) | 1.6 | -13.1 | 99.7* | 6.6 | 21.3 | 8.8
O=C(NNC(=O)c1cccs1)c1ccc(Cl)c([N+](=O)[O-])c1 | -3.0 | 21.0* | 2.3 | 10.5 | -20.4 | 14.4
Cc1ccc2c(c1)N(C)/C(=C/c1cccc[n+]1C)S2 | 2.2 | 9.0 | 97.4* | -13.3 | 64.0 | 14.9
CCOC(=O)CSc1nnc(-c2ccc(S(=O)(=O)N3CCOCC3)cc2)n1-c1ccccc1 | -3.4 | -0.1 | / | 13.6 | -0.8 | /
COc1ccc(-c2nc(-c3cccs3)c(-c3cccs3)[nH]2)cc1O | 14.6 | -38.9 | 99.4* | -38.8 | 3.8 | 2.7
Cc1nc(C)c(-c2csc(N)n2)s1 | 0.7 | -1.9 | 90.9* | -3.0 | -2.8 | -14.2
Cc1ccc(C)c(NC(=O)CCN2CC(C)CC(C)C2)c1 (stereo not given) | -0.3 | -0.6 | -6.5 | 24.5 | -0.4 | 38.3*
CCOc1cc(C=NNc2ncc(C)c(=O)[nH]2)ccc1O | / | 6.0 | / | / | / | /
COCCNC(=S)N/N=C(\C)CCc1ccc2c(c1)OCO2 | -5.1 | / | 4.0 | 13.5 | -1.3 | 7.7
COc1ccccc1C(=O)NNC(=S)NC(=O)c1ccco1 | -0.1 | 10.6 | 53.1 | 37.9 | 6.9 | 6.7
CC(/C=N/n1c(-c2n[nH]c3c2CCC3)n[nH]c1=S)=C\c1ccco1 | -5.1 | / | 93.5* | 9.1 | 0.9 | -37.3
Cc1ccc(-c2nc3c(Cl)cc(Cl)cc3c(=O)n2O)cc1 | 0.6 | 3.2 | -2.0 | 14.0 | 95.7* | 17.7
C=CCn1c(SCC(=O)c2c(N)n(C)c(=O)n(C)c2=O)nnc1-c1ccccc1F | -3.0 | 0.7 | -4.0 | -3.8 | -17.5 | 36.8*
COc1ccc(NC(=O)CC(C)=NNC(=O)C(=O)NC(C)C)c(OC)c1 | / | -0.9 | / | / | / | /
CC(=O)N(N=C1C(=O)Nc2ccccc21)c1ccccc1 | / | 2.7 | / | / | / | /
CCOC(=O)c1ccc(-c2ccc(C=NNC(=O)CN(c3ccccc3Br)S(C)(=O)=O)o2)cc1 | / | -162.0 | / | / | / | /
COc1cc(/C=N/NC(=O)C2C3CCCCC32C)cc(Br)c1O (stereo not given) | 7.7 | / | 86.0* | 15.5 | -1.6 | 2.8
COc1cc(-c2cc(=O)c3c(O)c(OC)c(OC)cc3o2)cc(OC)c1O | -2.9 | 11.8 | 77.3* | 7.1 | 9.8 | -4.6
Cc1cccc(C=Nn2c(-c3ccccn3)n[nH]c2=S)c1 | / | -0.7 | / | / | / | /
